Publication PMC12366268 (The Febs Journal, 2025)
Like-named read-outs stand apart in the source and are kept apart here.

Assays:
PCNA = PCNA (Homo sapiens, UniProt P12004); assay: Isothermal titration calorimetry; type: binding; conditions: ITC, pH 7.4, 25 °C, mean ± SEM of n = 3
In short: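 His6-tagged PCNA (HRV 3C site) was IPTG-induced at 37 °C, then purified by Ni-NTA and Superdex 200 SEC. Protein was buffer-exchanged into 20 mM sodium phosphate, 0–500 mM NaCl, 1 mM TCEP, pH 7.4, with peptides dissolved in the same buffer. PCNA was in the cell, peptide in the syringe; 25 °C, 750 rpm stirring. Data were fitted to a one-set-of-sites model; triplicates, SEM.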

[1] = Stability in human serum measured by mass spectrometry; type: in vitro ADME; conditions: 25% human serum in PBS
In short: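 Peptide at 10 μM was incubated in 25% human serum in PBS at 37 °C. Aliquots were taken at 0, 2.5, 5, 10, 20, 40 and 60 min into 0.2% formic acid (1:4) containing an internal standard and held at 4 °C. Peptide abundance relative to the internal standard was measured by mass spectrometry and plotted against incubation time.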

[2] = molecular target: T1, proliferating cell nuclear antigen (PCNA) (UniProt P12004 1-261); assay: ITC
[3] = molecular target: T1, proliferating cell nuclear antigen …; assay: ITC; remark: listed apart in the source
[4] = molecular target: T1, proliferating cell nuclear antigen …; assay: ITC; remark: listed apart in the source
[5] = molecular target: T1, proliferating cell nuclear antigen …; assay: ITC; remark: listed apart in the source
[6] = molecular target: T1, proliferating cell nuclear antigen …; assay: ITC; remark: listed apart in the source
[7] = molecular target: T1, proliferating cell nuclear antigen …; assay: ITC; remark: listed apart in the source

PCNA, sequence (P12004 whole entry): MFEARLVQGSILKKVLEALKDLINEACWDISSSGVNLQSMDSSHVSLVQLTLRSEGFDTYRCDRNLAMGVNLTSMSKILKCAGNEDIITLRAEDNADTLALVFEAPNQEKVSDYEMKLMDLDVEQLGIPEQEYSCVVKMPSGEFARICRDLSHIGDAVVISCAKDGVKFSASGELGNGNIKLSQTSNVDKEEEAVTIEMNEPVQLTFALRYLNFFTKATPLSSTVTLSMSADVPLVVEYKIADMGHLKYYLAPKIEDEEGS
T1 sequence (P12004 whole entry): as above

Ac-KKKKQTSMTDFYHSKKK-NH2 [p21All–K]
N (binding stoichiometry) (PCNA; 100 mM NaCl): 0.92 ± 0.01 | ΔH (PCNA; 100 mM NaCl): -16.3 ± 0.48 kcal/mol | −TΔS (PCNA; 100 mM NaCl): 6.69 ± 0.48 kcal/mol | N (binding stoichiometry) (PCNA; 200 mM NaCl): 0.75 ± 0.02 | ΔH (PCNA; 200 mM NaCl): -17.7 ± 0.96 kcal/mol | −TΔS (PCNA; 200 mM NaCl): 8.84 ± 0.96 kcal/mol | N (binding stoichiometry) (PCNA; 300 mM NaCl): 0.71 ± 0.02 | ΔH (PCNA; 300 mM NaCl): -19.1 ± 0.72 kcal/mol | −TΔS (PCNA; 300 mM NaCl): 9.8 ± 0.72 kcal/mol | N (binding stoichiometry) (PCNA; 400 mM NaCl): 0.80 ± 0.02 | ΔH (PCNA; 400 mM NaCl): -18.2 ± 0.72 kcal/mol | −TΔS (PCNA; 400 mM NaCl): 9.8 ± 0.96 kcal/mol

Ac-RRRRQTSMTDFYHSRRR-NH2 [p21All–R]
N (binding stoichiometry) (PCNA; 100 mM NaCl): 0.80 ± 0.05 | ΔH (PCNA; 100 mM NaCl): -20.8 ± 0.24 kcal/mol | −TΔS (PCNA; 100 mM NaCl): 10.8 ± 0.48 kcal/mol | N (binding stoichiometry) (PCNA; 200 mM NaCl): 0.73 ± 0.01 | ΔH (PCNA; 200 mM NaCl): -20.1 ± 0.72 kcal/mol | −TΔS (PCNA; 200 mM NaCl): 10.8 ± 0.72 kcal/mol | N (binding stoichiometry) (PCNA; 300 mM NaCl): 0.68 ± 0.01 | ΔH (PCNA; 300 mM NaCl): -20 ± 0.22 kcal/mol | −TΔS (PCNA; 300 mM NaCl): 11 ± 0.24 kcal/mol | N (binding stoichiometry) (PCNA; 400 mM NaCl): 0.61 ± 0.02 | ΔH (PCNA; 400 mM NaCl): -19.4 ± 0.72 kcal/mol | −TΔS (PCNA; 400 mM NaCl): 10.5 ± 0.72 kcal/mol

Ac-KRKKQTSMTDFYHSRKK-NH2 [p21SWAP]
N (binding stoichiometry) (PCNA; 100 mM NaCl): 0.95 ± 0.04 | ΔH (PCNA; 100 mM NaCl): -14.5 ± 0.22 kcal/mol | −TΔS (PCNA; 100 mM NaCl): 4.9 ± 0.22 kcal/mol | N (binding stoichiometry) (PCNA; 200 mM NaCl): 0.79 ± 0.09 | ΔH (PCNA; 200 mM NaCl): -18.2 ± 0.48 kcal/mol | −TΔS (PCNA; 200 mM NaCl): 9.08 ± 0.48 kcal/mol | N (binding stoichiometry) (PCNA; 300 mM NaCl): 0.82 ± 0.04 | ΔH (PCNA; 300 mM NaCl): -17.2 ± 0.96 kcal/mol | −TΔS (PCNA; 300 mM NaCl): 8.6 ± 0.96 kcal/mol | N (binding stoichiometry) (PCNA; 400 mM NaCl): 0.79 ± 0.01 | ΔH (PCNA; 400 mM NaCl): -17.7 ± 0.48 kcal/mol | −TΔS (PCNA; 400 mM NaCl): 9.08 ± 0.48 kcal/mol

CSCC[C@H](NC(=O)[C@H](CO)NC(=O)[C@@H](NC(=O)[C@H](CCC(N)=O)NC(=O)[C@H](CCCNC(=N)N)NC(=O)[C@H](CCCNC(=N)N)NC(=O)[C@H](CCCCN)NC(=O)[C@H](CCCNC(=N)N)NC(C)=O)[C@@H](C)O)C(=O)N[C@H](C(=O)N[C@@H](CC(=O)O)C(=O)N[C@@H](Cc1ccccc1)C(=O)N[C@@H](Cc1ccc(O)cc1)C(=O)N[C@@H](Cc1c[nH]cn1)C(=O)N[C@@H](CO)C(=O)N[C@@H](CCCCN)C(=O)N[C@@H](CCCNC(=N)N)C(=O)N[C@@H](CCCNC(=N)N)C(N)=O)[C@@H](C)O [p21_140–156]
half-life at 10 μM [1]: ~11 min

Ac-RKRRQTSMTDFYHSKRR-NH2 [p21_(140–156) peptide (wild-type p21 PIP-degron with flanking regions)]
Kd [2]: 19 nM | dH [2]: -17.7 kcal/mol | stoichiometry N [2]: 0.77 | Kd [3]: 68 nM | dH [3]: -18.1 kcal/mol | stoichiometry N [3]: 0.86 | Kd [4]: 182 nM | dH [4]: -21.5 kcal/mol | stoichiometry N [4]: 0.86 | Kd [5]: 341 nM | dH [5]: -21.4 kcal/mol | stoichiometry N [5]: 0.76 | Kd [6]: 606 nM | dH [6]: -22.2 kcal/mol | stoichiometry N [6]: 0.8 | Kd [7]: 579 nM | dH [7]: -21.3 kcal/mol | stoichiometry N [7]: 0.72

Ac-QTSMTDFYHS-NH2 [p21_(core) peptide (isolated p21 core motif QTSMTDFYHS)]
dH [3]: -13.4 kcal/mol | stoichiometry N [3]: 0.7 | Kd [5]: 34300 nM | dH [5]: -21 kcal/mol | stoichiometry N [5]: 0.71

Ac-RRRRQTSMTDFYHSRRR-NH2 [p21_(All–R) peptide]
Kd [3]: 45 nM | dH [3]: -20.8 kcal/mol | stoichiometry N [3]: 0.8 | Kd [4]: 139 nM | dH [4]: -20.1 kcal/mol | stoichiometry N [4]: 0.73 | Kd [5]: 273 nM | dH [5]: -20 kcal/mol | stoichiometry N [5]: 0.68 | Kd [6]: 398 nM | dH [6]: -19.4 kcal/mol | stoichiometry N [6]: 0.61

Ac-KKKKQTSMTDFYHSKKK-NH2 [p21_(All–K) peptide]
Kd [3]: 87 nM | dH [3]: -16.3 kcal/mol | stoichiometry N [3]: 0.92 | Kd [4]: 347 nM | dH [4]: -17.7 kcal/mol | stoichiometry N [4]: 0.75 | Kd [5]: 456 nM | dH [5]: -19.1 kcal/mol | stoichiometry N [5]: 0.71 | Kd [6]: 653 nM | dH [6]: -18.2 kcal/mol | stoichiometry N [6]: 0.8

Ac-KRKKQTSMTDFYHSRKK-NH2 [p21_(SWAP) peptide]
Kd [3]: 87 nM | dH [3]: -14.5 kcal/mol | stoichiometry N [3]: 0.95 | Kd [4]: 206 nM | dH [4]: -18.2 kcal/mol | stoichiometry N [4]: 0.79 | Kd [5]: 407 nM | dH [5]: -17.2 kcal/mol | stoichiometry N [5]: 0.82 | Kd [6]: 547 nM | dH [6]: -17.7 kcal/mol | stoichiometry N [6]: 0.79
